Data as given in ChEMBL document CHEMBL1933044.
The source made the active and inactive calls. No cut-off for these calls is given here.

Assays:
[1] = system: Matrix protein 2 (Influenza A virus), P06821 [V27A]; assay: Inhibition of Influenza A virus (A/Puerto Rico/8/1934(H1N1)) M2 channel V27A mutant expressed in Xenopus oocytes at 100 uM by two-electrode voltage clamp assay; type: cell-based; details: Oocyte
Summary of the method: (§1)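 Influenza A/Udorn/72 M2 cDNA, wild type or S31N or V27A mutant made by site-directed mutagenesis, expressed from mRNA microinjected into Xenopus oocytes. Two-electrode voltage clamp recording was done 48–72 h after injection. Compound was applied at pH 5.5 for 2 min once inward current peaked. Residual current was compared with current before application.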

[2] = system: Matrix protein 2 (Influenza A virus), P06821 [withheld]; assay: Inhibition of Influenza A virus (A/Puerto Rico/8/1934(H1N1)) M2 channel S31N mutant expressed in Xenopus oocytes at 100 uM by two-electrode voltage clamp assay; type: cell-based; details: Oocyte; summary of the method: as §1

| SMILES | inhibition [1] | inhibition [2] |
| --- | --- | --- |
| CN(C)C12CC3CC(C)(CC(C1)c1ccccc13)C2 | inactive | inactive |
| CC12CC3CC(NCc4ccccc4)(CC(C1)c1ccccc13)C2 | inactive | inactive |
| CC12CC3CC(N)(CC(C1)c1ccccc13)C2 | inactive | inactive |
